The subject of experiment [1] is Mus musculus. The experiment can be described thus: Compound was evaluated for the anticancer activity against P388 lymphocytic leukemia in vivo in mouse at a dosage of 100 mg/kg and the weight difference was measured. The experiment is classed as functional.
Experiment [2] concerns Mus musculus. Briefly: Compound was evaluated for the anticancer activity against P388 lymphocytic leukemia in vivo in mouse at a dosage of 100 mg/kg. The experiment is classed as functional.
Experiment [3] deals with Mus musculus. Briefly: Compound was evaluated for the anticancer activity against P388 lymphocytic leukemia in vivo in mouse at a dosage of 50 mg/kg and the weight difference was measured. In kind it is functional.
In experiment [4] the test system is Mus musculus. Briefly: Compound was evaluated for the anticancer activity against P388 lymphocytic leukemia in vivo in mouse at a dosage of 200 mg/kg and percent treated/control was reported. The experiment is classed as functional.
The test system of experiment [5] is Mus musculus. The experiment can be described thus: Compound was evaluated for the anticancer activity against P388 lymphocytic leukemia in vivo in mouse at a dosage of 50 mg/kg and percent treated/control was reported. In kind it is functional.
Experiment [6] deals with Mus musculus. The experiment can be described thus: Compound was evaluated for the anticancer activity against P388 lymphocytic leukemia in vivo in mouse at a dosage of 25 mg/kg and percent treated/control was reported. In kind it is functional.
In experiment [7] the test system is Mus musculus. The experiment can be described thus: Compound was evaluated for the anticancer activity against P388 lymphocytic leukemia in vivo in mouse at a dosage of 200 mg/kg, survivals were reported. The experiment is classed as functional.
Experiment [8] has as its system Mus musculus. The experiment can be described thus: Compound was evaluated for the anticancer activity against P388 lymphocytic leukemia in vivo in mouse at a dosage of 25 mg/kg. The survivals were reported. In kind it is functional.
The subject of experiment [9] is Mus musculus. Briefly: Compound was evaluated for the anticancer activity against P388 lymphocytic leukemia in vivo in mouse at a dosage of 200 mg/kg and the weight difference was measured. The experiment is classed as functional.
Experiment [10] deals with Mus musculus. Briefly: Compound was evaluated for the anticancer activity against P388 lymphocytic leukemia in vivo in mouse at a dosage of 50 mg/kg. The survivals were reported. The experiment is classed as functional.
Experiment [11] can be described thus: Compound was evaluated for its cytotoxic activity in vitro KB cell culture system derived from human epidermoid carcinoma. The settings on record: read-out: ED50 (the source's name). In kind it is functional.
Experiment [12] has as its system Mus musculus. The experiment can be described thus: Compound was evaluated for the anticancer activity against P388 lymphocytic leukemia in vivo in mouse at a dosage of 100 mg/kg and percent treated/control was reported. The experiment is classed as functional.
In experiment [13] the test system is Mus musculus. Briefly: Compound was evaluated for the anticancer activity against P388 lymphocytic leukemia in vivo in mouse at a dosage of 25 mg/kg and the weight difference was measured. In kind it is functional.
Another experiment relates to L1210. The experiment can be described thus: Activity against L1210 was reported. The experiment is classed as functional, Mus musculus.
Experiment [14] in a line: Compound was evaluated for its cytotoxic activity in vitro KB cell culture system. The settings on record: Homo sapiens, read-out: ED50 (the source's name). The experiment is classed as functional. The procedure, abridged: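 Cytotoxicity was measured in cultured KB human cancer cells and reported as ED50 values.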
Experiment [15] concerns Mus musculus. The experiment can be described thus: Compound was evaluated for the anticancer activity against M5076 sarcoma in vivo in mouse at a dosage of 6.25 mg/kg, survivals were reported. In kind it is functional.
Experiment [16] concerns Mus musculus. The experiment can be described thus: Compound was evaluated for the anticancer activity against M5076 sarcoma in vivo in mouse at a dosage of 50 mg/kg, survivals were reported. The experiment is classed as functional.
The subject of experiment [17] is Mus musculus. Briefly: Compound was evaluated for the anticancer activity against M5076 sarcoma in mouse at a dosage of 400 mg/kg, survivals were reported. In kind it is functional.
Experiment [18] deals with Mus musculus. The experiment can be described thus: Compound was evaluated for the anticancer activity against M5076 sarcoma in vivo in mouse at a dosage of 12.5 mg/kg, survivals were reported. The experiment is classed as functional.
The subject of experiment [19] is Mus musculus. The experiment can be described thus: Compound was evaluated for the anticancer activity against M5076 sarcoma in vivo in mouse at a dosage of 25 mg/kg, survivals were reported. In kind it is functional.
In experiment [20] the test system is Mus musculus. The experiment can be described thus: Compound was evaluated for the anticancer activity against M5076 sarcoma in vivo in mouse at a dosage of 50 mg/kg and percent treated/control was reported. The experiment is classed as functional.
The subject of experiment [21] is Mus musculus. Briefly: Compound was evaluated for the anticancer activity against M5076 sarcoma in vivo in mouse at a dosage of 200 mg/kg, survivals were reported. In kind it is functional.
Experiment [22] has as its system Mus musculus. The experiment can be described thus: Compound was evaluated for the anticancer activity against M5076 sarcoma in vivo in mouse at a dosage of 100 mg/kg, survivals were reported. In kind it is functional.
Experiment [23] relates to Mus musculus. Briefly: Compound was evaluated for the anticancer activity against M5076 sarcoma in vivo in mouse at a dosage of 12.5 mg/kg. In kind it is functional.
The test system of experiment [24] is Mus musculus. The experiment can be described thus: Compound was evaluated for the anticancer activity against M5076 sarcoma in vivo in mouse at a dosage of 6.25 mg/kg and the weight difference was measured. The experiment is classed as functional.
In experiment [25] the test system is Mus musculus. The experiment can be described thus: Compound was evaluated for the anticancer activity against M5076 sarcoma in vivo in mouse at a dosage of 25 mg/kg and percent treated/control was reported. In kind it is functional.
Experiment [26] deals with Mus musculus. The experiment can be described thus: Compound was evaluated for the anticancer activity against M5076 sarcoma in vivo in mouse at a dosage of 25 mg/kg and the weight difference was measured. In kind it is functional.
In experiment [27] the test system is Mus musculus. Briefly: Compound was evaluated for the anticancer activity against M5076 sarcoma in vivo in mouse at a dosage of 100 mg/kg and the weight difference was measured. In kind it is functional.
Experiment [28] relates to Mus musculus. The experiment can be described thus: Compound was evaluated for the anticancer activity against M5076 sarcoma in vivo in mouse at a dosage of 6.25 mg/kg and percent treated/control was reported. The experiment is classed as functional.
Experiment [29] concerns Mus musculus. Briefly: Compound was evaluated for the anticancer activity against M5076 sarcoma in vivo in mouse at a dosage of 50 mg/kg and the weight difference was measured. In kind it is functional.
Experiment [30] relates to Mus musculus. The experiment can be described thus: Compound was evaluated for the anticancer activity against M5076 sarcoma in vivo in mouse at a dosage of 100 mg/kg and percent treated/control was reported. In kind it is functional.
Experiment [31] relates to Mus musculus. The experiment can be described thus: Compound was evaluated for the anticancer activity against M5076 sarcoma in vivo in mouse at a dosage of 200 mg/kg and the weight difference was measured. In kind it is functional.
For experiment [32], the system named is Mus musculus. The experiment can be described thus: Compound was evaluated for the anticancer activity against M5076 sarcoma in vivo in mouse at a dosage of 12.5 mg/kg and percent treated/control was reported. In kind it is functional.
Experiment [33] concerns Mus musculus. Briefly: Compound was evaluated for the anticancer activity against P388 lymphocytic leukemia in vivo in mouse at a dosage of 200 mg/kg. The survivals were reported. The experiment is classed as functional.
Experiment [34] deals with Mus musculus. Briefly: Compound was evaluated for the anticancer activity against P388 lymphocytic leukemia in vivo in mouse at a dosage of 400 mg/kg and percent treated/control was reported. In kind it is functional.
Experiment [35] deals with Mus musculus. Briefly: Compound was evaluated for the anticancer activity against P388 lymphocytic leukemia in vivo in mouse at a dosage of 400 mg/kg. The survivals were reported. In kind it is functional.
The subject of experiment [36] is Mus musculus. The experiment can be described thus: Compound was evaluated for the anticancer activity against P388 lymphocytic leukemia in vivo in mouse at a dosage of 400 mg/kg and the weight difference was measured. In kind it is functional.
Experiment [37] deals with Mus musculus. Briefly: Compound was evaluated for the anticancer activity against P388 lymphocytic leukemia in vivo in mouse at a dosage of 100 mg/kg. The survivals were reported. The experiment is classed as functional.
Experiment [38] deals with Mus musculus. Briefly: Compound was evaluated for the anticancer activity against P388 lymphocytic leukemia in vivo in mouse at a dosage of 12.5 mg/kg and the weight difference was measured. The experiment is classed as functional.
Experiment [39] deals with Mus musculus. Briefly: Compound was evaluated for the anticancer activity against P388 lymphocytic leukemia in vivo in mouse at a dosage of 12.5 mg/kg and percent treated/control was reported. The experiment is classed as functional.
Experiment [40] relates to Mus musculus. Briefly: Compound was evaluated for the anticancer activity against P388 lymphocytic leukemia in vivo in mouse at a dosage of 12.5 mg/kg. The survivals were reported. The experiment is classed as functional.
For experiment [41], the system named is Mus musculus. The experiment can be described thus: Compound was evaluated for the anticancer activity against P388 lymphocytic leukemia in vivo in mouse at a dosage of 50 mg/kg, survivals were reported. The experiment is classed as functional.

The values below come from ChEMBL document CHEMBL1122912, “Synthesis and antitumor activity of structural analogues of the anticancer benzophenanthridine alkaloid fagaronine chloride” (1985).

Consider `COc1cc2c[n+](C)c3c(c2cc1OC)Cc1cc(OS(C)(=O)=O)c(OC)cc1-3.[Cl-]`, for which the Weight difference in the experiment on Mus musculus [1] was -2.1; in the experiment on Mus musculus [3], -0.6; in the experiment on Mus musculus [9], -3.6; with Mus musculus [13], -1.3. Further, the Survival is given as 6 in the experiment with Mus musculus [2], 5 with Mus musculus [7], 6 in the experiment with Mus musculus [8] and 6 in the experiment with Mus musculus [10]. Moreover, the T/C in the experiment with Mus musculus [4] is 145%; with Mus musculus [5], 136%; with Mus musculus [6], 128%; with Mus musculus [12], 137%. The EC50 in [11] was found to be 0.01 µg/mL.

For the molecule `COc1cc2c[n+](C)c3c4cc5c(cc4ccc3c2cc1OC)OCO5.[Cl-]` [NITIDINE CHLORIDE], in the experiment on L1210, the T/C was determined as 136.

Regarding `COc1cc2cc(-c3ccc(OC(C)C)c(OC)c3)[n+](C)cc2cc1OC.[Cl-]`, the EC50 in experiment [11] was greater than 100 µg/mL.

Take `COc1cc2cc(-c3ccc4c(c3)OCO4)[n+](C)cc2cc1OC.[Cl-]`: the EC50 in experiment [14] was found to be 0.005 µg/mL.

As for `COc1cc2c[n+](C)c3c(c2cc1OC)Cc1c-3ccc(OS(C)(=O)=O)c1OC.[Cl-]`, the EC50 in [11] worked out at 0.1 µg/mL.

Consider `COc1cc2c[n+](C)c3c(c2cc1OC)Cc1cc2c(cc1-3)OCO2.[Cl-]`, for which the Survival in the experiment with Mus musculus [15] was determined as 10; in the experiment with Mus musculus [16], 9; in the experiment with Mus musculus [17], 0; with Mus musculus [18] it was 10; with Mus musculus [19], 10; with Mus musculus [21], 6. In the experiment on Mus musculus [22], this molecule displayed a Survival of 9. The T/C was found to be 107% in the experiment on Mus musculus [20]; 113% in the experiment on Mus musculus [25]; 115% in the experiment on Mus musculus [28]; 137% with Mus musculus [30]; 109% in the experiment with Mus musculus [32]. Also, the Weight difference in the experiment on Mus musculus [23] is -0.2; in the experiment with Mus musculus [24] it was -0.8; in the experiment on Mus musculus [26] it was -0.3; in the experiment with Mus musculus [27] it was -4.4; in the experiment on Mus musculus [29], -2; with Mus musculus [31], -7.2.

For the molecule `COc1cc2c[n+](C)c3c(c2cc1OC)Cc1c-3ccc(O)c1OC.[Cl-]`, the Weight change in the experiment on Mus musculus [1] is 0.2; in the experiment with Mus musculus [36], -1.5; in the experiment with Mus musculus [9], -0.2. The Survival in the experiment on Mus musculus [33], with Mus musculus [35] and with Mus musculus [37] was 6 each time. Moreover, the values for the T/C in the experiment on Mus musculus [34], in the experiment on Mus musculus [4] and in the experiment on Mus musculus [12] were 137%, 134% and 116%, respectively. For the same molecule, the EC50 in experiment [11] was 0.4 µg/mL.

On to `COc1cc2c(cc1O)Cc1c-2[n+](C)cc2cc(OC)c(OC)cc12.[Cl-]`, for which the figures for the Weight difference in the experiment on Mus musculus [38], with Mus musculus [3] and with Mus musculus [13] were 0.1, -0.4 and -0.1, respectively. In addition, the results for the T/C in the experiment with Mus musculus [39], with Mus musculus [5] and in the experiment with Mus musculus [6] were 130%, 149% and 138%, respectively. Moreover, the Survival in the experiment on Mus musculus [8] was 6; in the experiment on Mus musculus [40] it was 5; in the experiment with Mus musculus [41] it was 6. The EC50 in experiment [11] is 0.03 µg/mL.
